What was measured:
SW-620 = assay: Growth inhibition of human SW620 cells by MTT assay; type: functional
Method in brief: (§1)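 MTT viability assay: 3×10³ cells/well were pre-incubated for 24 h, then exposed to 0, 12.5, 25, 50, 100 or 200 μM for 12, 24, 48 or 72 h. MTT was added at 0.5 mg/mL final for 4 h, formazan dissolved in DMSO, and absorbance read at 570 nm. GI₅₀ was taken from growth-inhibition curves; mean ± SD of three independent experiments, each in sextuplicate.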

HT-29 = assay: Growth inhibition of human HT-29 cells by MTT assay; type: functional; method in brief: as §1

GI50 (SW-620)	GI50 (HT-29)	Compound
57.9 µM	61.3 µM	O=C(c1cccnc1)N(c1ccccc1Br)c1c2ccccc2c(=O)n2c1[nH]c1ccccc12
> 100 µM	> 100 µM	O=C(c1ccccc1)N(c1ccccc1)c1c2ccccc2c(=O)n2c1[nH]c1ccccc12
46 to 100 µM	43.7 to 100 µM	O=C(c1ccco1)N(c1ccccc1Br)c1c2ccccc2c(=O)n2c1[nH]c1ccccc12
69.7 µM	74.3 µM	O=C(c1ccccc1)N(Cc1ccccc1)c1c2ccccc2c(=O)n2c1[nH]c1ccccc12
53.5 µM	52.8 µM	CC(C)CN(C(=O)c1ccco1)c1c2ccccc2c(=O)n2c1[nH]c1ccccc12
48.9 µM	52.3 µM	O=C(c1ccncc1)N(CCc1ccccc1)c1c2ccccc2c(=O)n2c1[nH]c1ccccc12
46.9 to 100 µM	57.2 to 100 µM	CC(=O)N(c1ccccc1Br)c1c2ccccc2c(=O)n2c1[nH]c1ccccc12
> 100 µM	> 100 µM	O=C(Nc1c2ccccc2c(=O)n2c1[nH]c1ccccc12)c1ccccc1
44.1 µM	49.5 µM	CC(C)CN(C(=O)c1cccs1)c1c2ccccc2c(=O)n2c1[nH]c1ccccc12
47.6 µM	51.3 µM	O=C(c1cccs1)N(c1c2ccccc2c(=O)n2c1[nH]c1ccccc12)C1CC1
52.7 µM	59.8 µM	CC(C)CN(C(=O)c1ccccc1C(=O)O)c1c2ccccc2c(=O)n2c1[nH]c1ccccc12

— ChEMBL document CHEMBL4229410, “Facile construction of fused benzimidazole-isoquinolinones that induce cell-cycle arrest and apoptosis in colorectal cancer cells” (Bioorg Med Chem, 2018)
